Measurements as given in ChEMBL document CHEMBL1148162, “Structures of sesquiterpene polyol esters from Celastrus stephanotiifolius with potential tumor-promotion inhibitor activity” (J Nat Prod, 1993).

Tests used:
Format in all cases: cell-based
[1] = tested on: Raji; assay: Inhibition of 12-O-tetradecanoylphorbol-13-acetate induced EBV-early antigen activation in human Raji cells assessed as EA activation at 1000 molar ratio relative to TPA; design: scale not given: the % may be the effect or the level left; conditions: human gammaherpesvirus 4
In short: (§1)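 Raji cells stimulated with TPA at 20 ng/ml (32 pM/ml) in the presence of test compound at 10, 100, 500 or 1000 mol ratio to TPA. EBV early antigen activation is reported as a percentage of the TPA-only positive control (100%).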

[2] = tested on: Raji; assay: Inhibition of 12-O-tetradecanoylphorbol-13-acetate induced EBV-early antigen activation in human Raji cells assessed as EA activation at 500 molar ratio relative to TPA; design: scale not given: the % may be the effect or the level left; conditions: human gammaherpesvirus 4; in short: as §1
[3] = tested on: Raji; assay: Inhibition of 12-O-tetradecanoylphorbol-13-acetate induced EBV-early antigen activation in human Raji cells assessed as EA activation at 100 molar ratio relative to TPA; design: scale not given: the % may be the effect or the level left; conditions: human gammaherpesvirus 4; in short: as §1
[4] = tested on: Raji; assay: Inhibition of 12-O-tetradecanoylphorbol-13-acetate induced EBV-early antigen activation in human Raji cells assessed as EA activation at 10 molar ratio relative to TPA; design: scale not given: the % may be the effect or the level left; conditions: human gammaherpesvirus 4; in short: as §1
[5] = Cytotoxicity against human Raji cells assessed as cell viability at 1000 molar ratio; conditions: read-out: Activity
In short: (§2)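 Raji cell viability was recorded in the same TPA-induced EBV-EA assay (TPA 20 ng/ml, 32 pM/ml), with compound at 10, 100, 500 or 1000 mol ratio to TPA. Viability is reported as a percentage.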

[6] = Cytotoxicity against human Raji cells assessed as cell viability at 500 molar ratio; conditions: read-out: Activity; in short: as §2
[7] = Cytotoxicity against human Raji cells assessed as cell viability at 100 molar ratio; conditions: read-out: Activity; in short: as §2
[8] = Cytotoxicity against human Raji cells assessed as cell viability at 10 molar ratio; conditions: read-out: Activity; in short: as §2

CC(=O)O[C@H]1C[C@@H](C)[C@]23OC(C)(C)[C@H](C[C@H](OC(=O)c4ccccc4)[C@]2(C)[C@H]1OC(C)=O)[C@H]3OC(C)=O
Activity [1]: 34.2%
Activity [2]: 65.9%
Activity [3]: 92.9%
Activity [4]: 100%
viability at 1000 molar ratio [5]: 70%
viability at 500 molar ratio [6]: > 80%
viability at 100 molar ratio [7]: > 80%
viability at 10 molar ratio [8]: > 80%

CC(=O)O[C@H]1C[C@@H](C)[C@@]23C[C@@H](C[C@H](OC(=O)/C=C/c4ccccc4)[C@]2(C)[C@H]1O)C(C)(C)O3
Activity [1]: 0%
Activity [2]: 41.6%
Activity [3]: 86.4%
Activity [4]: 100%
viability at 1000 molar ratio [5]: 70%
viability at 500 molar ratio [6]: > 80%
viability at 100 molar ratio [7]: > 80%
viability at 10 molar ratio [8]: > 80%

CC(=O)O[C@H]1C[C@@H](C)[C@@]23C[C@@H](C[C@H](OC(=O)/C=C/c4ccccc4)[C@]2(C)[C@H]1OC(C)=O)C(C)(C)O3
Activity [1]: 25.6%
Activity [2]: 63.1%
Activity [3]: 89.4%
Activity [4]: 100%
viability at 1000 molar ratio [5]: 70%
viability at 500 molar ratio [6]: > 80%
viability at 100 molar ratio [7]: > 80%
viability at 10 molar ratio [8]: > 80%

CC(=O)O[C@H]1CC[C@@H](C)[C@]23OC(C)(C)[C@H](C[C@H](OC(=O)c4ccccc4)[C@]12C)[C@H]3OC(=O)c1ccccc1
Activity [1]: 53.6%
Activity [2]: 84.6%
Activity [3]: 100%
Activity [4]: 100%
viability at 1000 molar ratio [5]: 70%
viability at 500 molar ratio [6]: > 80%
viability at 100 molar ratio [7]: > 80%
viability at 10 molar ratio [8]: > 80%

CC(=O)O[C@H]1CC[C@@H](C)[C@]23OC(C)(C)[C@H](C[C@H](OC(=O)c4ccccc4)[C@]12C)[C@H]3OC(C)=O
Activity [1]: 26.2%
Activity [2]: 47.9%
Activity [3]: 92.1%
Activity [4]: 100%
viability at 1000 molar ratio [5]: 70%
viability at 500 molar ratio [6]: > 80%
viability at 100 molar ratio [7]: > 80%
viability at 10 molar ratio [8]: > 80%

CC(=O)O[C@@H]1[C@@H]2[C@@H](OC(C)=O)[C@]3(OC2(C)C)[C@H](C)CC[C@H](OC(C)=O)[C@@]3(C)[C@H]1OC(=O)c1ccccc1
Activity [1]: 15.3%
Activity [2]: 52.8%
Activity [3]: 90.6%
Activity [4]: 100%
viability at 1000 molar ratio [5]: 70%
viability at 500 molar ratio [6]: > 80%
viability at 100 molar ratio [7]: > 80%
viability at 10 molar ratio [8]: > 80%

CC(=O)O[C@@H]1[C@H]2[C@@H](O)[C@@H](OC(=O)c3ccccc3)[C@]3(C)[C@@H](OC(=O)c4ccccc4)CC[C@@H](C)[C@@]13OC2(C)C
Activity [1]: 0%
Activity [2]: 39.3%
Activity [3]: 81.1%
Activity [4]: 100%
viability at 1000 molar ratio [5]: 60%
viability at 500 molar ratio [6]: > 80%
viability at 100 molar ratio [7]: > 80%
viability at 10 molar ratio [8]: > 80%
